High-throughput results (PubChem)
STAT1 activator: increases IFN-gamma driven STAT1 reporter signal. activation (% of control), % at 5.5 µM. NIH 3T3 STAT1-luciferase reporter, luminescence; 100% = IFN-gamma alone, no compound. 200,000 tested, 2.6% active;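 active means activation above the screen-wide mean activation plus 3 SD, cut at about 130% in these data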
STAT3 activator: increases IL-6 driven STAT3 reporter signal. U3A cells, IL-6 STAT3-luciferase reporter, luminescence; 100% = signal with IL-6 EC80 alone. activation (% of control), % at 5.6 µM. 190,000 tested, 0.91% active. AID 871;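 active means activation above the screen-wide mean of compound activation plus 3 SD, cut at about 130% in these data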
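Test system: human U3A cells carrying STAT3-luciferase construct; control set: IL-6-only wells as 100% reference; timing: compound pre-incubation 1 h before IL-6, then 6 h stimulation at 37 °C; also added: IL-6 stimulus at 33 ng/mL final; evaluation: % activation versus median of IL-6-stimulated wells; detection: reporter luminescence signal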
KCC2 mod: modulators of human KCC2 chloride dependent transport; B-score of Tl+ flux slope (higher = more flux/activation; lower = inhibition) at 10 µM; 190,000 tested, 2.2% active; KCC2 cells, thallium flux FluoZin-2 fluorescence; Q9H2X9; AID 1456;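 active means thallium flux slope and its plate-corrected score both differing from the plate sample mean at a set confidence after two filtering rounds, in either direction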;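 further: slope of fluorescence scaled to starting intensity during 10 to 20 s after thallium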
Target sequence (Q9H2X9 whole entry, looked up): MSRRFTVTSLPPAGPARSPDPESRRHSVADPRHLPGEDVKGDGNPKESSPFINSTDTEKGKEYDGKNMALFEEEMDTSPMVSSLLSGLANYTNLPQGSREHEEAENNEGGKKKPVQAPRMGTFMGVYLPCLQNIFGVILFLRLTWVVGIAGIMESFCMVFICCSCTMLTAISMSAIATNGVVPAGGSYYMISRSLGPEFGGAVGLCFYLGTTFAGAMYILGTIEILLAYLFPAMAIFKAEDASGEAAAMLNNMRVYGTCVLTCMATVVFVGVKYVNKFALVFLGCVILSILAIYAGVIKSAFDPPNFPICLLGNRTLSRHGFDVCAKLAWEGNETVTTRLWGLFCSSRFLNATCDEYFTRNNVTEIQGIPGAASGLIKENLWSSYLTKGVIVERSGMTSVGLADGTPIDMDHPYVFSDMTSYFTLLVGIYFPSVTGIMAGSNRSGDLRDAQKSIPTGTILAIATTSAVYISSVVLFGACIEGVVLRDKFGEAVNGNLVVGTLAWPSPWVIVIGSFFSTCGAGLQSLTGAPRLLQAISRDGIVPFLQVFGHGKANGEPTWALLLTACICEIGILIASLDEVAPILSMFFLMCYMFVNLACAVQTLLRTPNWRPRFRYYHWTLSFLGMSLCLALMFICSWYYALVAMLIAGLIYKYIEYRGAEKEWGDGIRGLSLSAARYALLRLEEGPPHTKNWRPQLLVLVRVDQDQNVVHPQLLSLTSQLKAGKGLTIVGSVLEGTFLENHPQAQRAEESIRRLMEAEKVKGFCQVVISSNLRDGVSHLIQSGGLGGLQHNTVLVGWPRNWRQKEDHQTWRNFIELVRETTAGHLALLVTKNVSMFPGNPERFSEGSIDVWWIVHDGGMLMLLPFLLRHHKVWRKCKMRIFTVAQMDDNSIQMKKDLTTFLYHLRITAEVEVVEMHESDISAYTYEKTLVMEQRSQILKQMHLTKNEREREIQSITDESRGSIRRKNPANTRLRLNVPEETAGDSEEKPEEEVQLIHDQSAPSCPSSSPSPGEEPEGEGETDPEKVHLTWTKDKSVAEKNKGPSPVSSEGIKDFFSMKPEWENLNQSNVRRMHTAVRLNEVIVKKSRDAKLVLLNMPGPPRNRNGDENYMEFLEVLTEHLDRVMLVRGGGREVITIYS
STAT3 inh: reduces IL-6 driven STAT3 reporter signal; inhibition, % at 5.5 µM; U3A cells, IL-6 STAT3-luciferase reporter, luminescence; host cell line lacks STAT1; 190,000 tested, 0.89% active;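 active means inhibition above the mean inhibition across all screened compounds plus 3 SD, cut at about 44% in these data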
HSV replic up: HSV replication enhancement | HSV replication augmentation in cells, fold increase | 220,000 tested, 0.005% active | maximum fold increase | AID 1956; in the data active means maximum fold increase above about 1.5; tested in PC3 cells
STAT1 inh: inhibitors of IFN-gamma induced STAT1 signaling | NIH 3T3 STAT1-luciferase reporter, luminescence | inhibition, % at 5.5 µM | 200,000 tested, 0.35% active;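 active means inhibition above a set limit, the mean inhibition across all tested compounds plus 3 SD, cut at about 34% in these data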
Hits are given with their value; - = inactive; . = no result given. Only some compounds are listed: those with a hit (about 5.5% of all), similar ones and a draw of the others.

SMILES	STAT1 activator	STAT3 activator	KCC2 mod	STAT3 inh	HSV replic up	STAT1 inh
COc1ccc(-c2nc(-c3ccccn3)no2)cc1	-	-	-	108.8	-	96.0
CC(CCc1ccccc1)NC(=O)COC(=O)C12CC3CC(CC(Br)(C3)C1)C2 (stereo unspecified)	-	-	-	-	-	-
Cc1cccc(NC(=S)NC23CN4CN(CN(C4)C2)C3)c1C	-	-	-	-	-	-
CCOC(=O)c1c(C)nc(C)c(C(=O)OCC)c1-c1cccnc1	.	.	-	.	-	.
CC(=O)NCCOc1nc(N(C)C)nc(N2CCOCC2)n1	-	-	-	-	-	-
COc1cccc(OCCCCSc2ncccn2)c1	-	-	-	-	-	-
Cc1ccccc1NC(=O)C[n+]1cc(-c2ccccc2)n2c1CCC2	.	.	-	.	-	.
COC(=O)c1ccc(NC(=S)NCCC2=CCCCC2)cc1	-	-	.	-	-	-
CCOC(=O)c1ccc(N/C=C2/CCCC(C)C2=O)cc1 (stereo unspecified)	-	-	.	-	-	-
CCC(=O)NNc1nc2c(F)cccc2s1	-	-	-	-	-	-
Cc1ccc(OCc2cnc(Cl)s2)c(C)c1	137	-	-	-	-	-
CC(C)(C)c1ccc(/C=N/NC(=O)c2ccccn2)cc1	-	-	-	68	-	43
COc1ccc2c(c1OC)C(=O)N1c3ccccc3COC21 (stereo unspecified)	147.7	-	-	-	-	-
O=C(Nc1cccc(Cl)c1N1CCOCC1)c1ccc([N+](=O)[O-])o1	.	.	-	.	-	.
CCOC(=O)Cn1cnc(-c2ccc([N+](=O)[O-])cc2)c1	136.4	-	-	-	-	-
COc1ccc(C#Cc2c(-c3ccsc3)oc3ccc(-c4cc(OC)c(OC)c(OC)c4)cc23)cc1	.	.	.	.	-	.
COc1ccc(C2C(C(C)=O)=C(O)C(=O)N2c2ccc(Br)cn2)cc1 (stereo unspecified)	-	133.6	.	-	-	-
CCOC(=O)/C(C#N)=C/c1cc(C)n(-c2ccc(C)cc2)c1C	148.4	-	-	-	-	-
CN(C(=O)c1cc2sccc2n1C)C1CCCCC1	141.6	-	-	-	-	-
Cc1nc(NC(=O)Nc2ccc(Cl)cc2)sc1C	142.8	-	-	-	-	-
CCN(Cc1ccncc1)Cc1cn[nH]c1-c1ccc(OC)cc1F	-	-	-	-	-	-
CCCn1cnc2cc(NC(=O)c3cccs3)ccc21	138.3	-	.	-	-	-
COC(=O)c1ccc(/C=N/NC(=O)c2ccccc2Cl)cc1	-	-	-	-	-	-
Oc1oc(-c2cccc3ccccc23)nc1/C=N/c1nccs1	-	-	24	-	-	-
Cc1cc(C)nc(NS(=O)(=O)c2ccc(N3Cc4ccccc4C3=O)cc2)n1	-	-	-	-	-	-
SMILES	STAT1 activator	STAT3 activator	KCC2 mod	STAT3 inh	HSV replic up	STAT1 inh
O=c1cc(NC2CCCCC2)c2ccccc2o1	-	-	.	-	.	-
COCC(=O)Nc1nnc(-c2ccc(C(C)(C)C)cc2)s1	135.8	-	-	-	-	-
Nc1nc(-c2nc3ccccc3[nH]2)cs1	140.0	-	.	-	-	-
CCn1ccc(C(=O)Nc2ccc(Cl)cn2)n1	131.1	-	.	-	-	-
COc1ccc(S(=O)(=O)N(CC(=O)NC2CC2)c2ccc(C)cc2)cc1OC	-	-	-	-	-	-
CCC(=O)Nc1ccc(/C(C)=N\NC(=O)c2ccc(C)s2)cc1	-	-	-	-	-	-
O=C(NCc1ccccn1)Nc1cccc(Cl)c1	133	-	-	-	-	-
COc1ccc2c(c1OC)C(=O)N1c3ccccc3SC21 (stereo unspecified)	148.9	-	-	-	-	-
COc1ccc2c(=O)c(-c3ccccc3)coc2c1	129.8	-	-	-	-	-
CCOc1ccc(CNC(=S)N/N=C/c2ccc(OC)c(OC)c2)cc1	-	-	-	-	-	-
O=C(Nc1ccc(Cl)cc1)N1CCN(c2ccccc2)CC1	-	-	-	-	-	-
CC(C)CSC1=NSC2=NC(=O)/C(=C\c3ccccc3)C(=N)N12	-	-	139	-	-	-
Cc1ccc(C)c(S(=O)(=O)N=Nc2c(O)[nH]c3ccccc23)c1	-	-	-	-	-	-
Cc1cccc(OCc2nc(-c3nonc3N)no2)c1C	139.3	-	-	-	-	-
Cc1ccc(NC(=O)C2CCN(S(=O)(=O)c3c(C)noc3/C=C/c3ccco3)CC2)nc1	-	-	-	-	-	-
